Test results as given in ChEMBL document CHEMBL4190249, “Antiproliferative and apoptotic activities of sequence-specific histone acetyltransferase inhibitors” (Eur J Med Chem, 2017).
Calls of active or inactive are those of the source. No cut-off for these calls is given here.

How the values were obtained:
MDA-MB-231 = assay: Antiproliferative activity against human MDA-MB-231 cells harboring p53 mutant assessed as cell viability at 10 uM after 96 hrs by WST8 assay relative to control; type: functional; details: MDA-MB-231, 96 h, read-out: Activity
A549 [1] = assay: Downregulation of GUSBP3 gene expression in human A549 cells at 2 uM after 48 hrs by microarray analysis relative to control; type: functional
Summary of the method: (§1)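 A549 cells plated at 2×10^5 cells/well, treated 48 h at 2 μM, with DMSO vehicle as control. Whole-genome transcriptional profiling followed the manufacturer's protocol. Total RNA integrity was checked by Bioanalyzer before arraying.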

A549 [2] = assay: Downregulation of SNORA9 gene expression in human A549 cells at 2 uM after 48 hrs by microarray analysis relative to control; type: functional; summary of the method: as §1
A549 [3] = assay: Upregulation of NEFL gene expression in human A549 cells at 2 uM after 48 hrs by microarray analysis relative to control; type: functional; summary of the method: as §1
A549 [4] = assay: Upregulation of GAS6-AS1 gene expression in human A549 cells at 2 uM after 48 hrs by microarray analysis relative to control; type: functional; summary of the method: as §1
[5] = target: Cellular tumor antigen p53 (Homo sapiens) (UniProt P04637); assay: Activation of p53 in human A549 cells assessed as upregulation of DDB2 gene expression at 2 uM after 48 hrs by microarray analysis relative to control; type: cell-based; summary of the method: as §1
Chain of Cellular tumor antigen p53 (Homo sapiens) (P04637 whole entry, looked up): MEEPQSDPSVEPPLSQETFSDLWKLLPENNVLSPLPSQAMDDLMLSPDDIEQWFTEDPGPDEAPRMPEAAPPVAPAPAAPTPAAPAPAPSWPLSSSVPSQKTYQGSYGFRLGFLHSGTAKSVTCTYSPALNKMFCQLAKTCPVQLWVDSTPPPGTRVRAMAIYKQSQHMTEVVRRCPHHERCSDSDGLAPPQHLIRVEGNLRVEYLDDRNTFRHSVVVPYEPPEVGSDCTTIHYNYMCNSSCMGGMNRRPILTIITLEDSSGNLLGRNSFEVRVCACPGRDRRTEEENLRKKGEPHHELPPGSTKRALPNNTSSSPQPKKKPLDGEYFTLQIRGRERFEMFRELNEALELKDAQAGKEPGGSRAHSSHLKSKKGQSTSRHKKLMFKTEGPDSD

[6] = target: Cellular tumor antigen p53 (Homo sapiens) (UniProt P04637); assay: Activation of p53 in human A549 cells assessed as upregulation of SPATA18 gene expression at 2 uM after 48 hrs by microarray analysis relative to control; type: cell-based; summary of the method: as §1
[7] = target: Cellular tumor antigen p53 (Homo sapiens) (UniProt P04637); assay: Activation of p53 in human A549 cells assessed as upregulation of TP53INP1 gene expression at 2 uM after 48 hrs by microarray analysis relative to control; type: cell-based; summary of the method: as §1
[8] = target: Cellular tumor antigen p53 (Homo sapiens) (UniProt P04637); assay: Activation of p53 in human A549 cells assessed as upregulation of EDA2R gene expression at 2 uM after 48 hrs by microarray analysis relative to control; type: cell-based; summary of the method: as §1
A549 [9] = assay: Upregulation of POLH gene expression in human A549 cells at 2 uM after 48 hrs by microarray analysis relative to control; type: functional; summary of the method: as §1
dsDNA [10] = assay: Binding affinity to 5'-ACTTATCCACTATAGA-3'/3'-TGAATAGGTGATATCT-5' dsDNA (unknown origin) assessed as change in melting temperature at 2.5 uM by spectrophotometric method; type: nucleic-acid assay
dsDNA [11] = assay: Binding affinity to 5'-ACTTATTCCATATAGA-3'/3'-TGAATAAGGTATATCT-5' dsDNA (unknown origin) assessed as change in melting temperature at 2.5 uM by spectrophotometric method; type: nucleic-acid assay
[12] = target: Cellular tumor antigen p53 (Homo sapiens) (UniProt P04637); assay: Activation of p53 in human A549 cells assessed as upregulation of BTG2 gene expression at 2 uM after 48 hrs by microarray analysis relative to control; type: cell-based; summary of the method: as §1
A549 [13] = assay: Upregulation of CDKN1A gene expression in human A549 cells at 2 uM after 48 hrs by microarray analysis relative to control; type: functional; summary of the method: as §1
[14] = target: Cellular tumor antigen p53 (Homo sapiens) (UniProt P04637); assay: Activation of p53 in human A549 cells assessed as downregulation of CHAC1 gene expression at 2 uM after 48 hrs by microarray analysis relative to control; type: cell-based; summary of the method: as §1
[15] = target: Cellular tumor antigen p53 (Homo sapiens) (UniProt P04637); assay: Activation of p53 in human A549 cells assessed as upregulation of CYFIP2 gene expression at 2 uM after 48 hrs by microarray analysis relative to control; type: cell-based; summary of the method: as §1
A549 [16] = assay: Upregulation of MIR4713 gene expression in human A549 cells at 2 uM after 48 hrs by microarray analysis relative to control; type: functional; summary of the method: as §1
[17] = target: Cellular tumor antigen p53 (Homo sapiens) (UniProt P04637); assay: Activation of p53 in human A549 cells assessed as upregulation of CD70 gene expression at 2 uM after 48 hrs by microarray analysis relative to control; type: cell-based; summary of the method: as §1
A549 [18] = assay: Downregulation of ULBP1 gene expression in human A549 cells at 2 uM after 48 hrs by microarray analysis relative to control; type: functional; summary of the method: as §1
A549 [19] = assay: Upregulation of ANKRD1 gene expression in human A549 cells at 2 uM after 48 hrs by microarray analysis relative to control; type: functional; summary of the method: as §1
[20] = target: Cellular tumor antigen p53 (Homo sapiens) (UniProt P04637); assay: Activation of p53 in human A549 cells assessed as upregulation of SESN1 gene expression at 2 uM after 48 hrs by microarray analysis relative to control; type: cell-based; summary of the method: as §1
A549 [21] = assay: Upregulation of MIR3685 gene expression in human A549 cells at 2 uM after 48 hrs by microarray analysis relative to control; type: functional; summary of the method: as §1
MV4-11 = assay: Antiproliferative activity against human MV4-11 cells harboring wild type p53 after 96 hrs by WST8 assay; type: functional, cell-based; details: MV4-11, 96 h
SW-620 = assay: Antiproliferative activity against human SW620 cells harboring p53 mutant assessed as cell viability at 10 uM after 96 hrs by WST8 assay relative to control; type: functional; details: SW-620, 96 h, read-out: Activity
Summary of the method: (§2)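 Cells seeded at 5×10^3 per well and grown 24 h at 37°C, 5% CO2. A549 medium was DMEM with 10% FBS and 2 mM L-glutamine. SW620 medium had 10% FBS and 1% penicillin/streptomycin. Medium was then replaced with conjugate at 0.1, 1, 5 or 10 μM for 96 h. WST-8 reagent was added and absorbance read at 450 nm. Results are mean ± SD.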

A549 [22] = assay: Induction of apoptosis in human A549 cells at 2 uM after 48 hrs by Annexin V-FITC/ethidium homodimer-3/Hoechst 33342 staining based fluorescence microscopic method; type: functional, cell-based
Summary of the method: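 A549 cells seeded in chamber slides at 2×10^4 cells/well and exposed to 2 μM for 48 h; vehicle control 0.1% DMSO. Cells were washed in binding buffer and stained with FITC-annexin V (apoptotic), ethidium homodimer III (necrotic) and Hoechst 33342 (all nuclei), then imaged by confocal fluorescence microscopy.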

A549 [23] = assay: Downregulation of TAS2R30 gene expression in human A549 cells at 2 uM after 48 hrs by microarray analysis relative to control; type: functional; summary of the method: as §1
[24] = target: Histone acetyltransferase p300 (Homo sapiens, UniProt Q09472); assay: Inhibition of p300 (unknown origin) using H3 peptide and acetyl-coA as substrate by fluorometric assay
Chain of Histone acetyltransferase p300 (Q09472 whole entry, the tested form may be a part): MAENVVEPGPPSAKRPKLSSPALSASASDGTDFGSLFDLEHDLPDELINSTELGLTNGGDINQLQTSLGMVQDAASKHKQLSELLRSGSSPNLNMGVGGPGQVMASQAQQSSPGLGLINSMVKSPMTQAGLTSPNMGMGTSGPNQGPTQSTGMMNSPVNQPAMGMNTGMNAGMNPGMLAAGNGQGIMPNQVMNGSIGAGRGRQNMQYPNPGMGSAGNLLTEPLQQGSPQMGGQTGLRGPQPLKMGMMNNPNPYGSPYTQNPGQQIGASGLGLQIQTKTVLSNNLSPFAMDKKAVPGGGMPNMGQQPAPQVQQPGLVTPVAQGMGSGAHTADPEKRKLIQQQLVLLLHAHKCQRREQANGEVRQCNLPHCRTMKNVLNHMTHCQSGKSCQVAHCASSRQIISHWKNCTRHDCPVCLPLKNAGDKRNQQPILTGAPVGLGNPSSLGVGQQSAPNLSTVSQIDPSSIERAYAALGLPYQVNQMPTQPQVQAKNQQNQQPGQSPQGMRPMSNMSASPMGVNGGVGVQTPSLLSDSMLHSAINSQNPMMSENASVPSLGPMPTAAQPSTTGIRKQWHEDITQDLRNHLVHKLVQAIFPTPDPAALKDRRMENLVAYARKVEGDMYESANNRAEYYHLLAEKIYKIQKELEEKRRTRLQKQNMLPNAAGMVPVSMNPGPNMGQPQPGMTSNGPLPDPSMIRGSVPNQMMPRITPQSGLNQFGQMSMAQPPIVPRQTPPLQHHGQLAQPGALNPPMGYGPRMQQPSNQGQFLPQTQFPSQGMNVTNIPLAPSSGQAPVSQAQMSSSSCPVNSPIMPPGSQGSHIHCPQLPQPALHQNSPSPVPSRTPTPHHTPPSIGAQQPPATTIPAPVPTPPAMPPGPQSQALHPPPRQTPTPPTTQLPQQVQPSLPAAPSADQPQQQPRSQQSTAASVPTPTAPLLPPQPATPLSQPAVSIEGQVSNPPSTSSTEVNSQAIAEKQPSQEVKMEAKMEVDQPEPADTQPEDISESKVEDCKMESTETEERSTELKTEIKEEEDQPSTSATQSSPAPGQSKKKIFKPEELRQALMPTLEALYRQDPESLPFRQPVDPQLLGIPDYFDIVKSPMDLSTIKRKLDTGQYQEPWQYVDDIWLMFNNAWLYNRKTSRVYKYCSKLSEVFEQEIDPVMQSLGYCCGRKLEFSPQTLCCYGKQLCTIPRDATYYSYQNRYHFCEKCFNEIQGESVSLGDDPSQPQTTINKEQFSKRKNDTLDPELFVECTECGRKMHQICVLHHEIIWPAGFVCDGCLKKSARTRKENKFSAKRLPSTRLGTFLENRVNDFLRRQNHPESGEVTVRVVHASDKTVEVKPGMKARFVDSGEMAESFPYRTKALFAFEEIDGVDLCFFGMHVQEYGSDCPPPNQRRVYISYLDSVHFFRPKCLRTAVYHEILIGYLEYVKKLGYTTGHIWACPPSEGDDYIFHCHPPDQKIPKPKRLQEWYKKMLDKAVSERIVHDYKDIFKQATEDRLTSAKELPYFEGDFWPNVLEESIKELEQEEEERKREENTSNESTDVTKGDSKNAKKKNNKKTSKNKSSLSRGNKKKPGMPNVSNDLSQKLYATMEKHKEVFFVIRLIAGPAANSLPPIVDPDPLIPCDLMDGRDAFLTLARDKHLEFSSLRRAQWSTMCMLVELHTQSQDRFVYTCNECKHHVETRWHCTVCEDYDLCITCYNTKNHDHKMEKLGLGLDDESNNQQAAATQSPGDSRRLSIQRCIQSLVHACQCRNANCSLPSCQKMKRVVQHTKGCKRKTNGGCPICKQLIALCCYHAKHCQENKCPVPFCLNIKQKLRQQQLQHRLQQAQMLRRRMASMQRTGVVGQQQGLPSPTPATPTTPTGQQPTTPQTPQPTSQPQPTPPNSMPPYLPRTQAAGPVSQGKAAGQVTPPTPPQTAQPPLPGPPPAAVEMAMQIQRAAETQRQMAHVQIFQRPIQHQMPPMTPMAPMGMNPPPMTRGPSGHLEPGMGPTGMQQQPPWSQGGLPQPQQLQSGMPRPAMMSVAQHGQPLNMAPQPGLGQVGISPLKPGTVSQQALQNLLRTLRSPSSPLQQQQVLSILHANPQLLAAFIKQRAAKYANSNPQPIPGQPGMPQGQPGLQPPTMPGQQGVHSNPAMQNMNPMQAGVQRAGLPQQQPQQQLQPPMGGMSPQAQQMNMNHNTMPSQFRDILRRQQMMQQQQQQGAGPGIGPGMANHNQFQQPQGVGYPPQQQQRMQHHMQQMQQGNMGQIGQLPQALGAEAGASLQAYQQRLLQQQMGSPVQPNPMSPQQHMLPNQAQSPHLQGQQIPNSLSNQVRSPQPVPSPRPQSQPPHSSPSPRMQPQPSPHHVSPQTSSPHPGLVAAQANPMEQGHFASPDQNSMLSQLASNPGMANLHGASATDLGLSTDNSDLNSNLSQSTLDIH
Summary of the method: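 Fluorometric HAT kit assay with recombinant p300 core domain as enzyme and acetyl-CoA plus H3 histone peptide as substrates. Effectors were tested at 1 and 5 μM. HeLa nuclear extract served as positive control, and 0.5% DMSO was set as 100% activity.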

A549 [25] = assay: Upregulation of GDF15 gene expression in human A549 cells at 2 uM after 48 hrs by microarray analysis relative to control; type: functional; summary of the method: as §1
A549 [26] = assay: Upregulation of MIR3189 gene expression in human A549 cells at 2 uM after 48 hrs by microarray analysis relative to control; type: functional; summary of the method: as §1
A549 [27] = assay: Antiproliferative activity against human A549 cells after 96 hrs by WST8 assay; type: functional, cell-based; summary of the method: as §2
[28] = target: Cellular tumor antigen p53 (Homo sapiens) (UniProt P04637); assay: Activation of p53 in human A549 cells assessed as upregulation of MDM2 gene expression at 2 uM after 48 hrs by microarray analysis relative to control; type: cell-based; summary of the method: as §1
A549 [29] = assay: Downregulation of ASNS gene expression in human A549 cells at 2 uM after 48 hrs by microarray analysis relative to control; type: functional; summary of the method: as §1
A549 [30] = assay: Upregulation of UIMC1 gene expression in human A549 cells at 2 uM after 48 hrs by microarray analysis relative to control; type: functional; summary of the method: as §1
A549 [31] = assay: Downregulation of ALDH1L2 gene expression in human A549 cells at 2 uM after 48 hrs by microarray analysis relative to control; type: functional; summary of the method: as §1
[32] = target: Cellular tumor antigen p53 (Homo sapiens) (UniProt P04637); assay: Activation of p53 in human A549 cells assessed as upregulation of FAS gene expression at 2 uM after 48 hrs by microarray analysis relative to control; type: cell-based; summary of the method: as §1
A549 [33] = assay: Upregulation of SULF2 gene expression in human A549 cells at 2 uM after 48 hrs by microarray analysis relative to control; type: functional; summary of the method: as §1
A549 [34] = assay: Upregulation of WDR63 gene expression in human A549 cells at 2 uM after 48 hrs by microarray analysis relative to control; type: functional; summary of the method: as §1
A549 [35] = assay: Upregulation of ABCA12 gene expression in human A549 cells at 2 uM after 48 hrs by microarray analysis relative to control; type: functional; summary of the method: as §1
[36] = target: Cellular tumor antigen p53 (Homo sapiens) (UniProt P04637); assay: Activation of p53 in human A549 cells assessed as upregulation of FDXR gene expression at 2 uM after 48 hrs by microarray analysis relative to control; type: cell-based; summary of the method: as §1
[37] = target: Cellular tumor antigen p53 (Homo sapiens) (UniProt P04637); assay: Activation of p53 in human A549 cells assessed as downregulation of STC2 gene expression at 2 uM after 48 hrs by microarray analysis relative to control; type: cell-based; summary of the method: as §1
A549 [38] = assay: Upregulation of SCARNA7 gene expression in human A549 cells at 2 uM after 48 hrs by microarray analysis relative to control; type: functional; summary of the method: as §1
[39] = target: Cellular tumor antigen p53 (Homo sapiens) (UniProt P04637); assay: Activation of p53 in human A549 cells assessed as downregulation of CARS gene expression at 2 uM after 48 hrs by microarray analysis relative to control; type: cell-based; summary of the method: as §1

With CC1=NN(c2ccc(C(=O)NCCOCCOCC(=O)NCCC(=O)Nc3cc(C(=O)Nc4cn(C)c(C(=O)Nc5cn(C)c(C(=O)Nc6cc(C(=O)NCCCC(=O)Nc7cc(C(=O)Nc8cc(C(=O)Nc9cc(C(=O)Nc%10cc(C(=O)NCCCN(C)C)n(C)c%10)n(C)c9)n(C)c8)n(C)c7)n(C)c6)n5)n4)n(C)c3)cc2)C(=O)/C1=C/c1ccc(-c2cc(C)c(C)cc2[N+](=O)[O-])o1 the viability at 10 µM (MDA-MB-231) was 69.3%, the “fold change (FC)” value (A549 [1]) was 2.63 and the “fold change (FC)” value (A549 [2]) was 1.81. For the same compound, the “fold change (FC)” value (A549 [3]) was 1.8, the “fold change (FC)” value (A549 [4]) was 1.81 and the fold change (FC) [5] was 1.8. The fold change (FC) [6] was 2.98, the fold change (FC) [7] was 1.85 and the fold change (FC) [8] was 2.53. The “fold change (FC)” value (A549 [9]) was 1.88, the ΔTm (dsDNA [10]) was 11.5 °C and the ΔTm (dsDNA [11]) was 18.1 °C. For the same compound, the fold change (FC) [12] was 2.35, the “fold change (FC)” value (A549 [13]) was 2.28 and the fold change (FC) [14] was 3.64. For the same compound, the fold change (FC) [15] was 1.88, the “fold change (FC)” value (A549 [16]) was 1.94 and the fold change (FC) [17] was 1.83. For the same compound, the “fold change (FC)” value (A549 [18]) was 2.34, the “fold change (FC)” value (A549 [19]) was 1.81 and the fold change (FC) [20] was 1.91. For the same compound, the “fold change (FC)” value (A549 [21]) was 1.89, the IC50 (MV4-11) was 2.6 µM and the viability at 10 µM (SW-620) was 78.4%. The Activity (A549 [22]) was “Active”, the “fold change (FC)” value (A549 [23]) was 2.01 and the IC50 [24] was 3.9 to 4.2 µM. The “fold change (FC)” value (A549 [25]) was 1.81, the “fold change (FC)” value (A549 [26]) was 2.32 and the Activity (A549 [27]) was “Dose-dependent effect”. For the same compound, the IC50 (A549 [27]; A549, 96 h) was 1.8 µM, the fold change (FC) [28] was 1.97 and the “fold change (FC)” value (A549 [29]) was 2.01. For the same compound, the “fold change (FC)” value (A549 [30]) was 1.94, the “fold change (FC)” value (A549 [31]) was 1.86 and the fold change (FC) [32] was 1.83. For the same compound, the “fold change (FC)” value (A549 [33]) was 2.13, the “fold change (FC)” value (A549 [34]) was 2.03 and the “fold change (FC)” value (A549 [35]) was 2.42. For the same compound, the fold change (FC) [36] was 2, the fold change (FC) [37] was 2.34 and the “fold change (FC)” value (A549 [38]) was 1.89. For the same compound, the fold change (FC) [39] was 1.9.
